These results are taken from ChEMBL document CHEMBL3526151, “Reversible disulfide formation of the glutamate carboxypeptidase II inhibitor E2072 results in prolonged systemic exposures in vivo” (Drug Metab Dispos, 2012).

Series [1] deals with Rattus norvegicus. The experiment in a line: Elimination half life in Sprague-Dawley rat at 10 mg/kg, iv by LC-MS/MS analysis. In kind it is ADME, organism-based. The arrangement: dose 10 mg/kg, route intravenous. Particulars: in vivo. The procedure, abridged: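 Male Sprague-Dawley rats received a single IV dose of either 10 mg/kg parent drug (n = 6) or 5 mg/kg homodisulfide (n = 5), in 50 mM HEPES-buffered saline, pH 7.4. Blood was collected into NEM-containing heparinized tubes for up to 7 days. Parent drug and homodisulfide in plasma were quantified by LC-MS/MS. Terminal t1/2β was calculated as 0.693/λz.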

Series [2] in a line: Volume of distribution in cynomolgus monkey at 5 mg/kg, iv administered as bolus injection by LC-MS/MS analysis. In kind it is ADME, organism-based, Macaca fascicularis. The arrangement: dose 5 mg/kg, route intravenous. Particulars: in vivo. The procedure, abridged: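 Monkey i.v. bolus at 5 mg/kg nominal (n=3), TCEP-treated HEPES solution, via cephalic or saphenous vein. Arterial blood into NEM tubes over 9 days. Plasma measured by LC-MS/MS; Vd = dose/(AUCinf·λz).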

A short description of series [3]: Cmax in Sprague-Dawley rat brain at 10 mg/kg, po administered as single dose measured per gm of tissue by LC-MS/MS analysis. The format is ADME, organism-based. The arrangement: dose 10 mg/kg, route oral. The procedure, abridged:
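Male Sprague-Dawley rats were dosed orally with 10 mg/kg/day, either once or daily for 5 days; n = 4 per group. Blood was taken by cardiac puncture and liver, kidney, brain and sciatic nerve were collected at 0–8 h post-dose. Tissues were homogenized in PBS containing NEM at equal volume per gram. NEM-derivatized analyte was extracted with methanol and quantified by LC-MS/MS (1–5000 ng/ml). Cmax is the observed value.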

Series [4] deals with Rattus norvegicus. The experiment in a line: Analgesic activity in Sprague-Dawley rat chronic constriction injury model assessed as change in paw withdrawal latency at 10 mg/kg/day, po measured 11 days after drug treatment cessation (reference value: -2.77 +/-0.3 s). The format is functional.
Series [5] in a line: Phase 1 metabolic stability in dog liver microsomes assessed as compound remaining at 10 uM measured for 1 hr by LC-MS/MS analysis. In kind it is ADME, Canis lupus familiaris. Conditions: read-out: Stability. The procedure, abridged: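 Liver microsomes (0.5 mg/ml) were incubated with 10 µM compound (final) in 100 mM potassium phosphate, pH 7.4. An NADPH-regenerating system was present: 1.3 mM NADPH, 3.3 mM glucose 6-phosphate, 3.3 mM MgCl2, 0.4 U/ml G6PDH and 50 µM sodium citrate. Runs were in duplicate, with samples taken up to 1 h and quenched with acetonitrile containing internal standard. Loss of compound was followed by LC-MS/MS.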

Series [6] is described as follows: Phase 2 metabolic stability in mouse liver microsomes assessed as compound remaining at 10 uM measured for 1 hr by LC-MS/MS analysis in absence of cofactors. Particulars: read-out: Stability. The format is ADME. The procedure, abridged:
(§1)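 Glucuronidation in liver microsomes of the named species, 0.5 mg/ml protein, compound at 10 μM final, in 50 mM Tris-HCl pH 7.5 with 8 mM MgCl2 and 25 μg/ml alamethicin. Preincubated at 37°C, then started with 2 mM UDPGA (final); cofactor-free controls run alongside. Duplicate reactions, sampled up to 1 h, quenched with cold acetonitrile plus internal standard; disappearance followed by LC-MS/MS.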

The nature of series [7]: Phase 2 metabolic stability in rat liver microsomes assessed as compound remaining at 10 uM measured for 1 hr by LC-MS/MS analysis in absence of cofactors. The format is ADME. Particulars: read-out: Stability. The procedure, abridged:
as §1

Series [8] in a line: Phase 2 metabolic stability in human liver microsomes assessed as compound remaining at 10 uM measured for 1 hr by LC-MS/MS analysis in absence of cofactors. In kind it is ADME. Conditions: read-out: Stability. The procedure, abridged: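 Cofactor-free controls were run for each microsomal incubation: 0.5 mg/ml liver microsomes with 10 µM compound, omitting cofactors, so that cofactor-independent degradation could be measured. Samples were taken up to 1 h, quenched with acetonitrile containing internal standard, and the percent remaining was determined by LC-MS/MS.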

A short description of series [9]: Protein binding in Sprague-Dawley rat serum at 10 uM after 1 hr by LC-MS/MS analysis. The format is ADME, cell-free. Particulars: read-out: PB (converted). The procedure, abridged: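 Serum from the named species spiked to 10 μM and held 1 h at 37°C, then ultrafiltered through a 5000 Da cutoff device (45 min, 37°C, 1800g). Filtrate and unfiltered serum extracted and measured by LC-MS/MS; % bound = 100 − (Cu/Cs × 100).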

Series [10] in a line: Cmax in Sprague-Dawley rat at 30 mg/kg, po administered via gavage measured under fasted conditions by LC-MS/MS analysis. The format is ADME, organism-based. The arrangement: dose 30 mg/kg, route oral. Conditions: in vivo. The method, boiled down:
(§2)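 Fasted male Sprague-Dawley rats (280–330 g) received 0.1, 1, 10 or 30 mg/kg by oral gavage in 50 mM HEPES buffered saline, pH 7.4. Blood drawn at 0.25–24 h into heparin/NEM tubes; plasma analyzed by LC-MS/MS. Cmax taken as observed. AUC by linear trapezoidal rule with extrapolation by λz. Cl/F and Vd/F reported. Mean ± S.D., n = 4–9.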

The nature of series [11]: AUC(0 to last) in Sprague-Dawley rat at 1 mg/kg, po administered via gavage measured under fasted conditions by LC-MS/MS analysis. Particulars: plasma. The format is ADME, organism-based. The arrangement: time 0 - last, dose 1 mg/kg, route oral. The method, boiled down:
as §2

Series [12] can be described thus: Clearance in Sprague-Dawley rat at 1 mg/kg, iv administered as bolus injection measured under fasted conditions by LC-MS/MS analysis. In kind it is ADME, organism-based. The arrangement: dose 1 mg/kg, route intravenous. Conditions: in vivo. The method, boiled down:
(§3)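 Male Sprague-Dawley rats (280–330 g), jugular vein cannulated, fasted overnight until 4 h post-dose. Single tail-vein bolus of 0.1, 1, 10 or 30 mg/kg in 50 mM HEPES buffered saline, pH 7.4. Blood drawn 0–24 h into heparin tubes containing NEM. Plasma quantified by LC-MS/MS after NEM derivatization. Noncompartmental analysis: AUClast by linear trapezoidal rule, Cl = dose/AUC0-∞. Mean ± S.D., n = 4–9.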

Series [13] concerns Rattus norvegicus. The experiment in a line: Clearance in Sprague-Dawley rat at 10 mg/kg, iv administered as bolus injection measured under fasted conditions by LC-MS/MS analysis. In kind it is ADME, organism-based. The arrangement: dose 10 mg/kg, route intravenous. Conditions: in vivo. The method, boiled down:
as §3

Series [14] in a line: Volume of distribution in Sprague-Dawley rat at 0.1 mg/kg, iv administered as bolus injection measured under fasted conditions by LC-MS/MS analysis. Conditions: in vivo. The format is ADME, organism-based. The arrangement: dose 0.1 mg/kg, route intravenous. The method, boiled down:
(§4)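 Jugular-cannulated male Sprague-Dawley rats, 280–330 g, fasted overnight to 4 h post-dose. Single dose in 50 mM HEPES-buffered saline pH 7.4, by oral gavage or as tail-vein i.v. bolus. Blood into heparin/NEM tubes at 0–24 h. Plasma measured by LC-MS/MS; noncompartmental analysis; Tmax observed; Vd = dose/(AUCinf·λz).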

Series [15] is described as follows: Apparent volume of distribution in Sprague-Dawley rat at 0.1 mg/kg, po administered via gavage measured under fasted conditions by LC-MS/MS analysis. The format is ADME, organism-based. The arrangement: dose 0.1 mg/kg, route oral. Conditions: in vivo. The method, boiled down: as §2
Series [16] in a line: Volume of distribution in Sprague-Dawley rat at 1 mg/kg, iv administered as bolus injection measured under fasted conditions by LC-MS/MS analysis. In kind it is ADME, organism-based. The arrangement: dose 1 mg/kg, route intravenous. Conditions: in vivo. The method, boiled down:
as §4

Series [17] in a line: Apparent volume of distribution in Sprague-Dawley rat at 30 mg/kg, po administered via gavage measured under fasted conditions by LC-MS/MS analysis. In kind it is ADME, organism-based. The arrangement: dose 30 mg/kg, route oral. Particulars: in vivo. The method, boiled down: as §2
The nature of series [18]: Drug recovery in cynomolgus monkey serum protein binding experiment. Conditions: in vitro.

Structures are written as SMILES.

With `O=C(O)c1cccc(-c2cccc(CCS)c2C(=O)O)c1`, the “beta t1/2” value in the series on Rattus norvegicus [1] worked out at 105 h. For the same compound, the volume of distribution (Vd) turned out to be 0.72 L/kg in series [2], 0.2 L/kg in series [14] and 0.21 L/kg in series [16]. For the same compound, the figures for the Cmax in series [3] and in [10] were 25 ng/g and 13000 ng/mL, respectively. In addition, the Time with Rattus norvegicus [4] is recorded as -1.9 s. Also, the remaining at 1 h, 10 µM in series [5], in [6], in series [7] and in series [8] was > 90% in each case. Also, the fraction unbound at 1 h, 10 µM in series [9] was 0.025. This compound came in with an AUC(0-t) in series [11] of 2610 ng·h/mL. In series [12], this compound showed a clearance of 0.833 mL/min/kg. For the same compound, the CL in the series with Rattus norvegicus [13] was 4.5 mL/min/kg. For the same compound, the Vd/F in series [15] came out at 2.98 L/kg; in [17], 2.39 L/kg. For the same compound, the Drug recovery in [18] came out at 80%.
